Laboratory results as given in PMC7105043 (Journal of the Chinese Medical Association, 2017).
In brackets after ≈: the same amount, converted by molar mass.

What was measured:
XTT cytotoxicity assay = format: cell-based, human; conditions: dog, MDCK cells
Summary of the method: (§1)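 Test compound serially diluted in complete MEM (10% heat-inactivated FBS) and added to A549 cells seeded at 1 × 10^4 cells/well and pre-incubated 24 h. Cells exposed 3 days at 35 °C, 5% CO2, then XTT reagent for 4 h. Absorbance read at 450 nm, reference 620 nm. Viability relative to untreated control (100%). Triplicate wells, at least three independent runs.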

[1] = test system: pandemic influenza A (H1N1) virus (A/California/07/2009); experiment: microbe, parasite or virus in culture; format: cell-based
[2] = test system: pandemic influenza A (H1N1) virus; format: cell-based
[3] = test system: pandemic influenza A (H1N1) virus; format: cell-based; remark: listed apart in the source
[4] = test system: pandemic influenza A (H1N1) virus; format: cell-based; remark: listed apart in the source
[5] = test system: H1N1 A/Puerto Rico/8/34-NS116-GFP; conditions: ref 25 (Theisen et al); cited from earlier work
[6] = ref 25 (Theisen et al); cited from earlier work
A549 cells = experiment: XTT cytotoxicity assay; format: cell-based, human; conditions: XTT, 3 days; method says A549 cells, Table 1 says MDCK cells
Summary of the method: as §1

Row | SMILES | CC50 at 3 days (XTT cytotoxicity assay) | protective effect against virus infection (cell viability) [2] | inhibition of viral RNA synthesis (qRT-PCR) [3] | green fluorescence (viral glycoprotein foci) [4] | other results
1 | O=c1c(O)c(-c2ccc(O)cc2)oc2cc(O)cc(O)c12 [kaempferol] | > 100 µg/mL | – | – | – | –
2 | O=C(O)c1cc(O)c(O)c(O)c1 [gallic acid] | 22.1 ± 0.6 µg/mL (≈ 130 µM) | protective effects | significant inhibition | decreased in a dose-dependent manner | reduction of viral production (plaque assay) ([1]; 2.5 μg/mL): approximately 50%; EC50 ([1]; Influenza A virus, H1N1, 72 h, read-out: Plaque inhibition (EC50)): 2.6 ± 0.07 µg/mL (≈ 15.3 µM); EC50 [5]: 50.8 µM; CC50 [6]: 770 µM
3 | C[C@@H]1O[C@@H](OC[C@H]2O[C@@H](Oc3c(-c4ccc(O)c(O)c4)oc4cc(O)cc(O)c4c3=O)[C@H](O)[C@@H](O)[C@@H]2O)[C@H](O)[C@H](O)[C@H]1O [rutintrihydrate, rutin trihydrate] | > 100 µg/mL | – | – | – | –
4 | O.Oc1cc(O)c2c(c1)O[C@H](c1ccc(O)c(O)c1)[C@@H](O)C2 [catechin] | – | protective effects | significant inhibition | decreased in a dose-dependent manner | XTT cytoxicity (CC50) (A549 cells): >100 µg/mL; Plaque inhibition (EC50) [1]: 18.4 ± 0.7 µg/mL; reduction of viral production (plaque assay) ([1]; 25 μg/mL): approximately 50%; EC50 (XTT viability of infected cells, Fig. 1) [2]: 10 to 25 µg/mL
5 | O=c1c(O)c(-c2ccc(O)c(O)c2)oc2cc(O)cc(O)c12 [quercetin hydrate] | > 100 µg/mL | – | – | – | –
